Measurements published in ChEMBL document CHEMBL1154557, “Induction of choline acetyltransferase activity in cholinergic neurons by stolonidiol: structure-activity relationship” (J Nat Prod, 2000).
The source made the active and inactive calls. The calls are words filed in the database; no cut-off is given here.

Tests used:
[1] = molecular target: T1, Choline O-acetyltransferase (Rattus norvegicus) (UniProt P32738); test: Induction of ChAT activity in rat forebrain cells at 0.1 ug/mL relative to control; assay type: cell-based
T1 sequence (whole entry): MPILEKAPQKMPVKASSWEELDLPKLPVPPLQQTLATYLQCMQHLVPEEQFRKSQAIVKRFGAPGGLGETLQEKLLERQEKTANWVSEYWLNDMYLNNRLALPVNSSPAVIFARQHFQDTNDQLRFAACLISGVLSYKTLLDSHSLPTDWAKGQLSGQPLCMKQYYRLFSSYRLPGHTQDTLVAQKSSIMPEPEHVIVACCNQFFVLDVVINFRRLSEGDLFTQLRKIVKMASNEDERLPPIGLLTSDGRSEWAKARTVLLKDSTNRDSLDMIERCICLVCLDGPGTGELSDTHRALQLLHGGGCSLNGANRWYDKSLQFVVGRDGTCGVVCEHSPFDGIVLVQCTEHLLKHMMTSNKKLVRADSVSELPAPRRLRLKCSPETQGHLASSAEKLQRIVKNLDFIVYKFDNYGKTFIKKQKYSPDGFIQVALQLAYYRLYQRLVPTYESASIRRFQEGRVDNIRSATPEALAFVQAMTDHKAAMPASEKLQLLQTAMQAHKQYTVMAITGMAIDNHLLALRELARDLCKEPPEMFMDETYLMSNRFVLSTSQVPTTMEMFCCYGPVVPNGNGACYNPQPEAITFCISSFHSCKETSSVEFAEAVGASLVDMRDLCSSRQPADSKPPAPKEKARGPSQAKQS
Summary of the method: (§1)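 Basal forebrain from E17–19 rat embryos, papain-dissociated, plated at 1 × 10^6 cells/well in DMEM/F12 with 5% FBS and 5% horse serum. After 7 days of preculture, cells were exposed for 3 days. Lysate (1% Triton X-100, pH 6.8 Tris) was incubated with 25 µM [14C]acetyl-CoA and 8 mM choline with eserine for 1 h at 37 °C. Extracted [14C]ACh was counted. Results are % of control, n = 3.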

[2] = molecular target: T1, Choline O-acetyltransferase (Rattus norvegicus); test: Induction of ChAT activity in rat forebrain cells at 1 ug/mL relative to control; assay type: cell-based; summary of the method: as §1
[3] = molecular target: T2, Choline O-acetyltransferase (Mus musculus) (UniProt Q03059); test: Induction of ChAT activity in mouse SN49 cultured cells at 0.1 ug/mL after 3 days relative to control; assay type: cell-based
T2 sequence (whole entry): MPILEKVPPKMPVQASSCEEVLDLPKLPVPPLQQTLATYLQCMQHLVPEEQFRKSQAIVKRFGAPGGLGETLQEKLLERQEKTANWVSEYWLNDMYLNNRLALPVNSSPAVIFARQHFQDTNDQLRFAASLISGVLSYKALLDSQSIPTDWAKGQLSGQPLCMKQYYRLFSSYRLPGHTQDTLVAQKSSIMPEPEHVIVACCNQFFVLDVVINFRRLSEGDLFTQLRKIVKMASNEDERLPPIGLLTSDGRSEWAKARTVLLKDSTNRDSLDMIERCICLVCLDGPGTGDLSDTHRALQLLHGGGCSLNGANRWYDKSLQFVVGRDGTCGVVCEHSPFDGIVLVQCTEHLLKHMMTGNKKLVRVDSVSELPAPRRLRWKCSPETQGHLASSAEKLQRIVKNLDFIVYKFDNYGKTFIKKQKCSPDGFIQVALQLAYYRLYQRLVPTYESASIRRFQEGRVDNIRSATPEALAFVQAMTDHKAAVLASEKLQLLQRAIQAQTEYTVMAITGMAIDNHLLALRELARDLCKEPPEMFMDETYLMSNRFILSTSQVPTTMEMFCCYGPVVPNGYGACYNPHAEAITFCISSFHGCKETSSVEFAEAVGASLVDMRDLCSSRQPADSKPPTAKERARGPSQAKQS
Summary of the method: (§2)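 Mouse septal SN49 hybrid cells were grown in DMEM with 10% FBS and plated at 2 × 10^5 cells/well. After 24 h at 37 °C, compound was added for a further 48 h. ChAT was measured in Triton lysates as [14C]acetylcholine formed from 25 µM [14C]acetyl-CoA and 8 mM choline chloride (0.1 mM eserine, 37 °C, 1 h) by scintillation counting. Results are % of control, n = 3, with Dunnett test.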

Rattus norvegicus [4] = organism: Rattus norvegicus; test: Induction of ChAT mRNA expression in rat forebrain cells at 1 ug/mL after 6 hrs by RT-PCR method; assay type: functional, cell-based
Summary of the method: (§3)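 Cultured rat embryo basal forebrain cells were exposed for 6 h. ChAT mRNA was assessed by RT-PCR, and ethidium bromide-stained products were quantified by optical scanning as relative intensities.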

[5] = molecular target: T1, Choline O-acetyltransferase (Rattus norvegicus); test: Induction of ChAT activity in rat forebrain cultured cells at 0.01 ug/mL after 3 days relative to control; assay type: cell-based; summary of the method: as §1
[6] = molecular target: T2, Choline O-acetyltransferase (Mus musculus); test: Induction of ChAT activity in mouse SN49 cultured cells at 1 ug/mL after 3 days relative to control; assay type: cell-based; summary of the method: as §2
Rattus norvegicus [7] = organism: Rattus norvegicus; test: Induction of ChAT mRNA expression in rat forebrain cells at 0.1 ug/mL after 6 hrs by RT-PCR method; assay type: functional, cell-based; summary of the method: as §3
[8] = molecular target: T2, Choline O-acetyltransferase (Mus musculus); test: Induction of ChAT activity in mouse SN49 cultured cells at 10 ug/mL after 3 days relative to control; assay type: cell-based; summary of the method: as §2
[9] = molecular target: T1, Choline O-acetyltransferase (Rattus norvegicus); test: Induction of ChAT activity in rat forebrain cultured cells at 0.1 ug/mL after 3 days relative to control; assay type: cell-based; summary of the method: as §1
[10] = molecular target: T2, Choline O-acetyltransferase (Mus musculus); test: Induction of ChAT activity in mouse SN49 cultured cells at 0.01 ug/mL after 3 days relative to control; assay type: cell-based; summary of the method: as §2
[11] = molecular target: T1, Choline O-acetyltransferase (Rattus norvegicus); test: Induction of ChAT activity in rat forebrain cultured cells at 10 ug/mL after 3 days relative to control; assay type: cell-based; summary of the method: as §1
[12] = Cytotoxicity against rat forebrain cells at 10 ug/mL; assay type: cell-based
[13] = molecular target: T1, Choline O-acetyltransferase (Rattus norvegicus); test: Induction of ChAT activity in rat forebrain cultured cells at 1 ug/mL after 3 days relative to control; assay type: cell-based; summary of the method: as §1
[14] = Cytotoxicity against rat basal forebrain cells at 10 ug/mL

SMILES	Activity [1]	Activity [2]	also measured
C=C1CC[C@@H](OC)[C@@](O)(CO)C[C@H]2O[C@@]23[C@H](C(C)(C)O)CC[C@@]3(C)CC1	89.2%	92.3%	–
C=C1CC[C@@H]2O[C@]2(COC(C)=O)C[C@H]2O[C@@]23[C@H](C(C)(C)O)CC[C@@]3(C)[C@H](OC(C)=O)C1	11.5%	161%	–
C=C1CC[C@@H](Cl)[C@@](O)(COC(=O)c2ccc(Br)cc2)C[C@H]2O[C@@]23[C@H](C(C)(C)O)CC[C@@]3(C)CC1	96.7%	95.3%	–
C=C1CC/C=C(/CO)C/C=C2\[C@H](C(C)(C)O)CC[C@@]2(C)CC1	109%	122%	–
COC1(OC)CC[C@@H]2O[C@]2(CO)C[C@H]2O[C@@]23[C@H](C(C)(C)O)CC[C@@]3(C)CC1	109%	104%	–

More lines, main results first:

Activity [1]	Activity [2]	SMILES	also measured
108%	143%	C=C1CC[C@@H]2O[C@]2(COC(=O)CCCCCCCCCCC)C[C@H]2O[C@@]23[C@H](C(C)(C)O)CC[C@@]3(C)CC1	–
89.2%	210%	C=C1CC[C@@H]2O[C@]2(COC(C)=O)C[C@H]2O[C@@]23[C@H](C(C)(C)O)CC[C@@]3(C)CC1	–
139%	164%	C=C1CC[C@@H]2O[C@]2(COC(=O)CCCCC)C[C@H]2O[C@@]23[C@H](C(C)(C)O)CC[C@@]3(C)CC1	–
118%	179%	C=C1CC[C@@H]2O[C@]2(COC(=O)CCC)C[C@H]2O[C@@]23[C@H](C(C)(C)O)CC[C@@]3(C)CC1	–
127%	231%	C=C1CC[C@@H]2O[C@]2(CO)C[C@H]2O[C@@]23[C@H](C(C)(C)O)CC[C@@]3(C)CC1 [STOLONIDIOL]	Activity [3]: 142%; Activity (Rattus norvegicus [4]): Active; Activity [5]: 130%; Activity [6]: 145%; Activity (Rattus norvegicus [7]): Active; Activity [8]: 92.7%; Activity [9]: 178%; Activity [10]: 146%; Activity [11]: 38.2%; Activity [12]: Toxic; Activity [13]: 139%; Activity [14]: Toxic
116%	173%	C=C1CC[C@@H]2O[C@]2(COC(=O)c2ccccc2)C[C@H]2O[C@@]23[C@H](C(C)(C)O)CC[C@@]3(C)CC1	–
97.6%	174%	C=C1CC[C@@H]2O[C@]2(COC(=O)CCCCCCCCCCCCC)C[C@H]2O[C@@]23[C@H](C(C)(C)O)CC[C@@]3(C)CC1	–
